Laboratory results as given in ChEMBL document CHEMBL1212834, “Pyrido[2,3-b]pyrazines, discovery of TRPV1 antagonists with reduced potential for the formation of reactive metabolites” (Bioorg Med Chem Lett, 2010).
Active and inactive are the calls of the source. The rule behind the calls is not given here.

Experiments:
[1] = Ratio of drug level in brain to plasma in rat at 10 mg/kg, po; format: ADME, organism-based; parameters: dose 10 mg/kg, route oral; conditions: read-out: BPR
Rattus norvegicus [2] = test: Plasma concentration in Sprague-Dawley rat carrageenan-induced thermal hyperalgesia model at 1 mg/kg, po; format: ADME, organism-based; parameters: dose 1 mg/kg, route oral; conditions: in vivo
Procedure, shortened: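 Plasma sampled immediately after the carrageenan thermal hyperalgesia experiment, following oral dosing as a suspension in 0.5% methocel.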

[3] = Oral bioavailability in dog at 1 mg/kg; format: ADME, organism-based, Canis lupus familiaris; conditions: in vivo
Procedure, shortened: (§1)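 Oral bioavailability from a 1 mg/kg po dose (suspension in 0.5% methocel), compared against a 1 mg/kg iv dose (solution in 3:1 PEG300:water).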

[4] = Plasma concentration in rat complete Freund's adjuvant-induced inflammation model at 3 mg/kg, po QD for 3 consecutive days measured at 2 hrs post dose on day 2; format: ADME, organism-based; parameters: dose 3 mg/kg, route oral
Procedure, shortened: (§2)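 CFA (200 µL) injected intraplantar into left hind paw; next day rats dosed orally once daily for three consecutive days (1, 3 or 10 mg/kg, suspension in 0.5% methocel). Separate cohort: plasma sampled each day 2 h after dosing.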

[5] = Oral bioavailability in rat at 1 mg/kg; format: ADME, organism-based; conditions: in vivo; procedure, shortened: as §1
[6] = Half life in rat at 1 mg/kg, iv; format: ADME, organism-based; parameters: dose 1 mg/kg, route intravenous; conditions: in vivo
Procedure, shortened: (§3)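 IV PK at 1 mg/kg, given as a solution in 3:1 PEG300:water. Plasma half-life, clearance and volume of distribution derived.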

[7] = AUC (0 to 24 hrs) in dog at 10 mg/kg, po; format: ADME, organism-based, Canis lupus familiaris; parameters: time < 24 hr, dose 10 mg/kg, route oral; conditions: plasma
Procedure, shortened: (§4)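 Oral PK at the dose in the line, given as a suspension in 0.5% methocel. […] Reported as mean ± error.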

[8] = Clearance in dog at 1 mg/kg, iv; format: ADME, organism-based, Canis lupus familiaris; parameters: dose 1 mg/kg, route intravenous; conditions: in vivo; procedure, shortened: as §3
Rattus norvegicus [9] = test: Antiinflammatory activity in Sprague-Dawley rat assessed as inhibition of carrageenan-induced thermal hyperalgesia at 3 mg/kg, po administered 3.5 hrs after carrageenan challenge measured after 5 hrs; format: functional
Procedure, shortened: (§5)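 Rat carrageenan-induced thermal hyperalgesia. Dosed orally as a suspension in 0.5% methocel; % inhibition reported at each dose.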

Canis familiaris = species on record: Canis familiaris; test: Cardiotoxicity in dog assessed as effect on mean arterial pressure at plasma concentration of up to 24 uM; format: toxicity, organism-based, Canis lupus familiaris
Rattus norvegicus [10] = test: Antiinflammatory activity in rat assessed as inhibition of complete Freund's adjuvant-induced hind paw edema at 1 mg/kg, po administered 1 day after complete Freund's adjuvant challenge QD for 3 consecutive days measured at 24 hrs post dose on day 3; format: functional
Procedure, shortened: (§6)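 CFA 200 µL injected intraplantar into the left hind paw. From the next day, 1, 3 or 10 mg/kg po once daily for 3 days as a suspension in 0.5% methocel.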

[11] = Plasma concentration in rat complete Freund's adjuvant-induced inflammation model at 10 mg/kg, po QD for 3 consecutive days measured at 2 hrs post dose on day 1; format: ADME, organism-based; parameters: dose 10 mg/kg, route oral; procedure, shortened: as §2
[12] = target: T1, Amine oxidase [flavin-containing] A (Homo sapiens, UniProt P21397); test: Inhibition of MAOA
T1 sequence (P21397 whole entry): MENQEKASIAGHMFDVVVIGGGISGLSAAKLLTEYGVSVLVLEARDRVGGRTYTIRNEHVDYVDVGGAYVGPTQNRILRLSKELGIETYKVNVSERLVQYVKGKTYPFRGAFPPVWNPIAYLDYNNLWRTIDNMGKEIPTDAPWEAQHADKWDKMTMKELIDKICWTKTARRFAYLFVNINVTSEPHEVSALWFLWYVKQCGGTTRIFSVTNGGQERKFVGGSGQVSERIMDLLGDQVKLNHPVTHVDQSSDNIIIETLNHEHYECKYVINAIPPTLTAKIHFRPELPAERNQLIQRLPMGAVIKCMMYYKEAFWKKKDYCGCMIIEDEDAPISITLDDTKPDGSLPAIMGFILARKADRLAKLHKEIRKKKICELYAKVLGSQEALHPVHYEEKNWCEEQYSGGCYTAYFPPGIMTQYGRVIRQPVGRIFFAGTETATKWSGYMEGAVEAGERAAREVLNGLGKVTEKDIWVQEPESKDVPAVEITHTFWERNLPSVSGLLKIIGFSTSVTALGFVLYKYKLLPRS
Procedure, shortened: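 Off-target panel of more than 160 receptors, ion channels, transporters and kinases, which included MAO.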

[13] = Cmax in rhesus monkey at 1 mg/kg, po; format: ADME, organism-based, Macaca mulatta; parameters: dose 1 mg/kg, route oral; conditions: in vivo; procedure, shortened: as §4
[14] = Plasma concentration in rat complete Freund's adjuvant-induced inflammation model at 1 mg/kg, po QD for 3 consecutive days measured at 2 hrs post dose on day 1; format: ADME, organism-based; parameters: dose 1 mg/kg, route oral; procedure, shortened: as §2
[15] = target: Voltage-gated inwardly rectifying potassium channel KCNH2 (Homo sapiens, UniProt Q12809); test: Inhibition of human hERG
[16] = AUC (0 to 24 hrs) in rat at 100 mg/kg, po; format: ADME, organism-based; parameters: time < 24 hr, dose 100 mg/kg, route oral; conditions: plasma; procedure, shortened: as §4
[17] = Cmax in rat at 1 mg/kg, po; format: ADME, organism-based; parameters: dose 1 mg/kg, route oral; conditions: in vivo; procedure, shortened: as §4
Plasma = test: Covalent protein binding in rat assessed per mg of protein at 8.1 mg/kg, po after 2 to 24 hrs; conditions: in vivo
[18] = AUC (0 to 24 hrs) in rat at 1 mg/kg, po; format: ADME, organism-based; parameters: time < 24 hr, dose 1 mg/kg, route oral; conditions: plasma; procedure, shortened: as §4
Rattus norvegicus [19] = test: Antiinflammatory activity in rat assessed as inhibition of complete Freund's adjuvant-induced hind paw edema at 3 mg/kg, po administered 1 day after complete Freund's adjuvant challenge QD for 3 consecutive days measured at 2 hrs post dose on day 1; format: functional; procedure, shortened: as §6
MDCK = test: Efflux ratio of permeability from basolateral to apical side over apical to basolateral side of MDCK cells; conditions: dog
[20] = Plasma concentration in rat complete Freund's adjuvant-induced inflammation model at 3 mg/kg, po at 2 hrs on third day; format: ADME, organism-based; parameters: dose 3 mg/kg, route oral; procedure, shortened: as §2
Rattus norvegicus [21] = test: Plasma concentration in Sprague-Dawley rat carrageenan-induced thermal hyperalgesia model at 3 mg/kg, po; format: ADME, organism-based; parameters: dose 3 mg/kg, route oral; conditions: in vivo
Procedure, shortened: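 Rats given compound orally as a suspension in 0.5% methocel in the carrageenan-induced thermal hyperalgesia model. Plasma sampled immediately after the CITH experiment.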

Rattus norvegicus [22] = test: Antiinflammatory activity in rat assessed as reversal of complete Freund's adjuvant-induced mechanical hyperalgesia at 1 to 10 mg/kg, po administered 1 day after complete Freund's adjuvant challenge QD for 3 consecutive days measured at 24 hrs post dose on day 2
[23] = target: T2, Transient receptor potential cation channel subfamily V member 1 (Rattus norvegicus, UniProt O35433); format: functional, tissue-based, Sprague-Dawley, Dorsal root ganglion; conditions: read-out: IC50
[24] = target: T2, Transient receptor potential cation channel subfamily V member 1; test: Antagonist activity at Sprague-Dawley rat dorsal root ganglion TRPV1 assessed as inhibition of pH-induced receptor activation; format: functional, tissue-based
Procedure, shortened: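 Rat TRPV1 activated by low pH (5.0–5.5); inhibition measured and IC50 given as the mean of ≥3 experiments.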

[25] = Cmax in dog at 1 mg/kg, po; format: ADME, organism-based, Canis lupus familiaris; parameters: dose 1 mg/kg, route oral; conditions: in vivo; procedure, shortened: as §4
Rattus norvegicus [26] = test: Antiinflammatory activity in Sprague-Dawley rat assessed as inhibition of carrageenan-induced thermal hyperalgesia at 1 mg/kg, po administered 3.5 hrs after carrageenan challenge measured after 5 hrs; format: functional; procedure, shortened: as §5
Liver microsomes = test: Metabolic stability in rat liver microsomes assessed per mg of protein at 8.1 mg/kg, po after 2 to 24 hrs; format: ADME, organism-based, Microsome; parameters: dose 8.1 mg/kg, route oral
[27] = Clearance in rat at 1 mg/kg, iv; format: ADME, organism-based; parameters: dose 1 mg/kg, route intravenous; conditions: in vivo; procedure, shortened: as §3

T2 sequence (O35433 whole entry): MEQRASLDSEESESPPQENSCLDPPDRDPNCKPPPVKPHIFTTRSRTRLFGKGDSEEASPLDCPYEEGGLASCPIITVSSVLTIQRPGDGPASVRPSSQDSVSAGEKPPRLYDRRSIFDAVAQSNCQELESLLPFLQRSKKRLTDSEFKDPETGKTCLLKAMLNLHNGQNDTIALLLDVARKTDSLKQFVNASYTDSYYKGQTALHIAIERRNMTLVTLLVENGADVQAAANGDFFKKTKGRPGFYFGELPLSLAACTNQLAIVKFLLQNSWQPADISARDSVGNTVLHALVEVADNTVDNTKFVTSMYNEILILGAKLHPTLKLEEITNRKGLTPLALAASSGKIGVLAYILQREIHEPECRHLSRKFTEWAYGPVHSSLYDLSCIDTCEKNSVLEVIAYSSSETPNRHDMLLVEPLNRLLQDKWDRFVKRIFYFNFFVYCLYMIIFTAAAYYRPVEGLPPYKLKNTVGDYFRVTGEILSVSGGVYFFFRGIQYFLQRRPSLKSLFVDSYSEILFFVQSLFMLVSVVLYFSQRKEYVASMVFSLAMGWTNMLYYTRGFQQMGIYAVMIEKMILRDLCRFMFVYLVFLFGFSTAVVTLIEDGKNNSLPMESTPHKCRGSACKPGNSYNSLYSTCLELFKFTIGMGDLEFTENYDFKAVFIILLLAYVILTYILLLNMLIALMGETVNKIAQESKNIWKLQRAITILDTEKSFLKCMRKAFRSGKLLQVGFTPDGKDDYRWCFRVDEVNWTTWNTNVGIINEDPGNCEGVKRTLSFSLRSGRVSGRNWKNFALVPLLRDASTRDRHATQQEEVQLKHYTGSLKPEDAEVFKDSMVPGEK
Voltage-gated inwardly rectifying potassium channel KCNH2, sequence (Q12809 whole entry): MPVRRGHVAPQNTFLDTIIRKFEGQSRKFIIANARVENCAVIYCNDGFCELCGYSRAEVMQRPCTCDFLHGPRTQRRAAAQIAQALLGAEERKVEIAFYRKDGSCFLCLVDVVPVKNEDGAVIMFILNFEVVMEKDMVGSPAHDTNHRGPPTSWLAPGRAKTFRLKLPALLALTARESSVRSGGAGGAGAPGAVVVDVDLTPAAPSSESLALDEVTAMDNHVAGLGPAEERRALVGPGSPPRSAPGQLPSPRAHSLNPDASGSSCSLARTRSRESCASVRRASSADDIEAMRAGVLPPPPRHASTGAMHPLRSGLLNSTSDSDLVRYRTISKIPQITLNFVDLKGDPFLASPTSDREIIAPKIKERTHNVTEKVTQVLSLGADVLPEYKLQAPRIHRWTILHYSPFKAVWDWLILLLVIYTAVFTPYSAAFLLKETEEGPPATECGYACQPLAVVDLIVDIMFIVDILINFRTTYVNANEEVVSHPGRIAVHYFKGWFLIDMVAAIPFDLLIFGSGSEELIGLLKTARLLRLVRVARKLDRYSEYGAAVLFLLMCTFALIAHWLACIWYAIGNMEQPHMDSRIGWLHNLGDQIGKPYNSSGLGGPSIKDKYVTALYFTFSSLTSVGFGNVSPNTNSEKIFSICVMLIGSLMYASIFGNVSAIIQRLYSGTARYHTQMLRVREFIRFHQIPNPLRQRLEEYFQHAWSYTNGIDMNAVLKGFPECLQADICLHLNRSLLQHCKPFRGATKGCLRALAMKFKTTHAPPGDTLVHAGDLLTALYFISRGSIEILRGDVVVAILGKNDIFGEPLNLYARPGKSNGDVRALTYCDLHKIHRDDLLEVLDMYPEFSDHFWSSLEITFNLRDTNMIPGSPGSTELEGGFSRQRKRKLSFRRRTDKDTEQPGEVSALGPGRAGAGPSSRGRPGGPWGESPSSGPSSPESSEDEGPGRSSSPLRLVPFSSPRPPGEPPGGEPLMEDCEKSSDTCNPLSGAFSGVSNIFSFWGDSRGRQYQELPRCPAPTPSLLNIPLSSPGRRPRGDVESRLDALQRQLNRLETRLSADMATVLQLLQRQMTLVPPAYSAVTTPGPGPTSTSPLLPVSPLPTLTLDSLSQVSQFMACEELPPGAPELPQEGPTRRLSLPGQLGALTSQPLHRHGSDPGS

Kp [1]: 0.1
concentration (Rattus norvegicus [2]): 240 nM
bioavailability [3]: 57%
concentration at 2 h [4]: 1100 nM
bioavailability [5]: 103%
half-life [6]: 2.3 h
AUC(0-t) at 24 h [7]: 68 µM·h
clearance [8]: 7.4 mL/min/kg
concentration at 2 h [11]: 2430 nM
IC50 [12]: 2400 nM
Cmax [13]: 700 nM
concentration at 2 h [14]: 270 nM
AUC(0-t) at 24 h [16]: 268 µM·h
Cmax [17]: 300 nM
covalent protein binding (Plasma): < 10 pmol/mg
AUC(0-t) at 24 h [18]: 1.4 µM·h
Ratio (MDCK): 3.1
concentration at 2 h [20]: 1280 nM
concentration (Rattus norvegicus [21]): 1090 nM
IC50 [23]: 1.3 nM
IC50 [24]: 1.3 nM
Cmax [25]: 500 nM
Stability (Liver microsomes): < 10 pmol
clearance [27]: 25 mL/min/kg
Structure (SMILES): NC(=O)c1cnc(-c2cnc3c(Nc4ccc(C(F)(F)F)cn4)ccnc3n2)c(C(F)(F)F)c1
inhibition in vivo at 3 mg/kg (Rattus norvegicus [9]): 74%
Activity (Canis familiaris): Non-toxic
inhibition in vivo at 1 mg/kg (Rattus norvegicus [10]): 42%
IC50 [15]: 5900 nM
inhibition in vivo at 3 mg/kg (Rattus norvegicus [19]): 65%
inhibition (Rattus norvegicus [22]): Active
inhibition in vivo at 1 mg/kg (Rattus norvegicus [26]): 49%
